We go through 6 molecules from ChEMBL document CHEMBL1821590, “Novel dihydropyrimidines and its pyrazole derivatives: synthesis and pharmacological screening” (Eur J Med Chem, 2011).

Common to all, as to assay type: functional
In experiment [1] the test system is Candida albicans. Kind of experiment: Antimicrobial activity against Candida albicans at 25 ug/ml by paper disc method. Conditions: read-out: IZ. The gist of the method: (§1)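 Paper disc method against A. niger and C. albicans, with compounds at 25, 50 and 100 µg/mL. Amphotericin-B as standard.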
Experiment [2] relates to Candida albicans. Kind of experiment: Antimicrobial activity against Candida albicans at 50 ug/ml by paper disc method. Conditions: read-out: IZ. The gist of the method: as §1
In experiment [3] the test system is Candida albicans. Kind of experiment: Antimicrobial activity against Candida albicans at 100 ug/ml by paper disc method. The note with it: read-out: IZ. The gist of the method:
as §1

Experiment [4] has as its system Aspergillus niger. Kind of experiment: Antimicrobial activity against Aspergillus niger at 25 ug/ml by paper disc method. Conditions: read-out: IZ. A digest of the protocol:
as §1

In experiment [5] the test system is Aspergillus niger. Nature of the experiment: Antimicrobial activity against Aspergillus niger at 50 ug/ml by paper disc method. The note with it: read-out: IZ. A digest of the protocol: as §1
Experiment [6] concerns Aspergillus niger. Kind of experiment: Antimicrobial activity against Aspergillus niger at 100 ug/ml by paper disc method. Conditions: read-out: IZ. A digest of the protocol:
as §1

Experiment [7] in a line: Antioxidant activity assessed as nitric oxide radical scavenging activity after 150 mins. A digest of the protocol: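 10 mM sodium nitroprusside (4 mL), PBS pH 7.4 (1 mL) and sample or ascorbic acid in DMSO (1 mL, 12.5–100 µg/mL), incubated 150 min at 25 °C. Nitrite detected with sulphanilic acid (5 min) then naphthylethylenediamine (30 min, diffused light). Read at […]. Triplicate. % inhibition = [1 − (Vt/Vc)] × 100. IC50 derived from it.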

Experiment [8] is described as follows: Antioxidant activity assessed as hydrogen peroxide scavenging activity after 10 mins. A digest of the protocol: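 H2O2 (20 mM) in PBS pH 7.4. 1 mL of sample or ascorbic acid in methanol (12.5–100 µg/mL) added to 2 mL H2O2 solution. A230 read after 10 min. % inhibition = [1 − (Vt/Vc)] × 100. Triplicate, averaged. IC50 derived from % inhibition across concentrations.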

Experiment [9] is described as follows: Antioxidant activity assessed as inhibition of lipid peroxidation using egg lecithin liposomes incubated for 1 hr. A digest of the protocol:
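Egg lecithin (3 mg/mL, phosphate buffer pH 7.4) sonicated 10 min to form liposomes. Sample or ascorbic acid (12.5–100 µg/mL) added. Peroxidation induced with FeCl3 and L-ascorbic acid, 1 h at 37 °C. Stopped with HCl/TCA/TBA/BHA, boiled 15 min, centrifuged, supernatant read at 532 nm. Triplicate. % inhibition vs control. IC50 derived.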

Experiment [10] is described as follows: Antioxidant activity assessed as potassium ferricyanide ion reducing power after 20 mins. A digest of the protocol: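 Oyaizu method. Samples or ascorbic acid in DMF (12.5–100 µg/mL) mixed with 0.2 M phosphate buffer pH 6.6 and 1% potassium ferricyanide, 20 min at 50 °C. 10% TCA added, centrifuged. Supernatant mixed with water and 0.1% FeCl3, read at 700 nm. % = [(Vt/Vc) − 1] × 100. IC50 derived.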

Experiment [11] can be described thus: Antiinflammatory activity assessed as inhibition of albumin denaturation at 100 ug/ml by UV-visible spectrophotometry. The gist of the method:
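Compounds dissolved in minimal DMF, diluted in PBS pH 7.4 (final DMF <2.5%). 1 mL test solution (100 µg/mL) plus 1 mL 1% albumin in PBS, 15 min at 27 ± 1 °C, then heated 10 min at 60 ± 1 °C. After cooling, turbidity read at 660 nm. % inhibition = [(Vt/Vc) − 1] × 100 against a no-drug control. Triplicate, averaged. Diclofenac standard.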

For experiment [12], the system named is Metaphire posthuma. Kind of experiment: Anthelmintic activity against Pheretima posthuma assessed as time taken for complete parasite paralysis at 0.1% w/v. A digest of the protocol: (§2)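 Earthworms (Pheretima posthuma) exposed to test solutions at 0.1, 0.2 and 0.5% w/v; time in minutes to complete paralysis (worms motionless) recorded. Albendazole as standard. Mean of three determinations ± S.D.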

Experiment [13] concerns Metaphire posthuma. Nature of the experiment: Anthelmintic activity against Pheretima posthuma assessed as time taken for complete parasite paralysis at 0.2% w/v. A digest of the protocol: as §2
Experiment [14] relates to Metaphire posthuma. Nature of the experiment: Anthelmintic activity against Pheretima posthuma assessed as time taken for complete parasite paralysis at 0.5% w/v. A digest of the protocol:
as §2

Experiment [15] deals with Metaphire posthuma. Kind of experiment: Anthelmintic activity against Pheretima posthuma assessed as time taken for parasite death at 0.1% w/v. A digest of the protocol:
(§3)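 Earthworms (Pheretima posthuma, spelled Perituma posthuma in text) exposed to test compounds at 0.1, 0.2 and 0.5% w/v. Albendazole served as standard, with an untreated control. Paralysis was recorded as the time until worms became motionless, then time to death was recorded, in minutes. Each value is the mean of three determinations with S.D.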

The test system of experiment [16] is Metaphire posthuma. Kind of experiment: Anthelmintic activity against Pheretima posthuma assessed as time taken for parasite death at 0.2% w/v. The gist of the method: as §3
The subject of experiment [17] is Metaphire posthuma. Nature of the experiment: Anthelmintic activity against Pheretima posthuma assessed as time taken for parasite death at 0.5% w/v. A digest of the protocol: as §3
The subject of experiment [18] is Escherichia coli. Nature of the experiment: Antimicrobial activity against Escherichia coli at 25 ug/ml by agar plate diffusion technique. The note with it: read-out: IZ. The gist of the method: (§4)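 Agar plate diffusion against E. coli, P. aeruginosa, S. aureus and B. subtilis, with compounds at 25, 50 and 100 µg/mL. Streptomycin as standard.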
The subject of experiment [19] is Escherichia coli. Kind of experiment: Antimicrobial activity against Escherichia coli at 50 ug/ml by agar plate diffusion technique. Conditions: read-out: IZ. A digest of the protocol:
as §4

For experiment [20], the system named is Escherichia coli. Nature of the experiment: Antimicrobial activity against Escherichia coli at 100 ug/ml by agar plate diffusion technique. The note with it: read-out: IZ. The gist of the method:
as §4

In experiment [21] the test system is Pseudomonas aeruginosa. Nature of the experiment: Antimicrobial activity against Pseudomonas aeruginosa at 25 ug/ml by agar plate diffusion technique. Conditions: read-out: IZ. A digest of the protocol:
as §4

Experiment [22] has as its system Pseudomonas aeruginosa. Nature of the experiment: Antimicrobial activity against Pseudomonas aeruginosa at 50 ug/ml by agar plate diffusion technique. The note with it: read-out: IZ. A digest of the protocol:
as §4

For experiment [23], the system named is Pseudomonas aeruginosa. Nature of the experiment: Antimicrobial activity against Pseudomonas aeruginosa at 100 ug/ml by agar plate diffusion technique. Conditions: read-out: IZ. A digest of the protocol:
as §4

The test system of experiment [24] is Bacillus subtilis. Kind of experiment: Antimicrobial activity against Bacillus subtilis at 25 ug/ml by agar plate diffusion technique. Conditions: read-out: IZ. The gist of the method: as §4
Experiment [25] deals with Bacillus subtilis. Kind of experiment: Antimicrobial activity against Bacillus subtilis at 50 ug/ml by agar plate diffusion technique. Conditions: read-out: IZ. The gist of the method:
as §4

For experiment [26], the system named is Bacillus subtilis. Nature of the experiment: Antimicrobial activity against Bacillus subtilis at 100 ug/ml by agar plate diffusion technique. Conditions: read-out: IZ. The gist of the method: as §4

The structures appear in SMILES notation. In brackets after ≈: the same amount, converted by molar mass.

In the case of `C[C@@H]1[C@H](O)[C@@H](C)/C=C/C=C/C=C/C=C/C=C/C=C/C=C/[C@H](O[C@@H]2O[C@H](C)[C@@H](O)[C@H](N)[C@@H]2O)C[C@@H]2O[C@](O)(C[C@@H](O)C[C@@H](O)[C@H](O)CC[C@@H](O)C[C@@H](O)CC(=O)O[C@H]1C)C[C@H](O)[C@H]2C(=O)O` [AMPHOTERICIN B], the zone of inhibition at 25 µg/mL in the experiment on Candida albicans [1] was determined as 12.9 mm; in the experiment on Aspergillus niger [4] it was 14.9 mm. Further, the zone of inhibition at 50 µg/mL came to 15.3 mm in the experiment on Candida albicans [2] and 17.1 mm in the experiment on Aspergillus niger [5]. The results for the zone of inhibition at 100 µg/mL with Candida albicans [3] and in the experiment on Aspergillus niger [6] were 23.1 mm and 26.1 mm, respectively.
In the case of `CN(C)c1ccc(-c2nc(NN)n(C)c(=O)c2C#N)cc1`, the IC50 is 69 µg/mL (≈ 243 µM) in experiment [7], 66 µg/mL (≈ 232 µM) in [8], 63 µg/mL (≈ 222 µM) in experiment [9] and 81 µg/mL (≈ 285 µM) in experiment [10]. Besides, the inhibition in experiment [11] stood at 12.6%. Also, the Time in the experiment with Metaphire posthuma [12] was 28.25 min; with Metaphire posthuma [13], 26.35 min; with Metaphire posthuma [14], 25.64 min; in the experiment with Metaphire posthuma [15], 54.22 min; with Metaphire posthuma [16] it was 46.44 min; in the experiment on Metaphire posthuma [17] it was 43.34 min. Moreover, the zone of inhibition at 25 µg/mL worked out at 5.74 mm with Escherichia coli [18]; 5.78 mm in the experiment on Pseudomonas aeruginosa [21]; 8.1 mm with Bacillus subtilis [24]; 9.14 mm in the experiment on Candida albicans [1]; 7.14 mm in the experiment on Aspergillus niger [4]. Moreover, the zone of inhibition at 50 µg/mL in the experiment with Escherichia coli [19] came to 7.82 mm; in the experiment with Pseudomonas aeruginosa [22] it was 6.27 mm; in the experiment with Bacillus subtilis [25], 10.5 mm; in the experiment with Candida albicans [2], 9 mm; in the experiment on Aspergillus niger [5] it was 9.48 mm. Further, the zone of inhibition at 100 µg/mL in the experiment with Escherichia coli [20] amounted to 8.28 mm; in the experiment with Pseudomonas aeruginosa [23], 8.83 mm; with Bacillus subtilis [26], 14.5 mm; in the experiment with Candida albicans [3] it was 15.3 mm; in the experiment on Aspergillus niger [6], 15.8 mm.
`O=C(O)Cc1ccccc1Nc1c(Cl)cccc1Cl`: the inhibition in [11] stood at 83.3%.
Turning to `COc1cccc(-c2nc(SC)n(C)c(=O)c2C#N)c1OC`, the IC50 in [7] was 67 µg/mL (≈ 211 µM); in [8], 43 µg/mL (≈ 135 µM); in [9], 48 µg/mL (≈ 151 µM); in experiment [10], 54 µg/mL (≈ 170 µM). The inhibition in experiment [11] worked out at 38.2%. In addition, the Time with Metaphire posthuma [12] is listed as 75.54 min; with Metaphire posthuma [13], 57.18 min; with Metaphire posthuma [14], 41.47 min; in the experiment with Metaphire posthuma [15], 83.02 min; in the experiment with Metaphire posthuma [16], 60.44 min; with Metaphire posthuma [17] it was 56.08 min. Also, the zone of inhibition at 25 µg/mL is 5.86 mm in the experiment on Pseudomonas aeruginosa [21], 10.4 mm in the experiment on Bacillus subtilis [24], 10.5 mm in the experiment with Candida albicans [1] and 9.25 mm in the experiment on Aspergillus niger [4]. Further, the zone of inhibition at 50 µg/mL in the experiment on Pseudomonas aeruginosa [22] came to 8.25 mm; with Bacillus subtilis [25], 14.4 mm; in the experiment with Candida albicans [2], 13 mm; in the experiment on Aspergillus niger [5], 12 mm. The zone of inhibition at 100 µg/mL in the experiment on Pseudomonas aeruginosa [23] was 9.93 mm; with Bacillus subtilis [26], 20.3 mm; with Candida albicans [3] it was 19.5 mm; with Aspergillus niger [6], 19.7 mm.
In the case of `O=C1O[C@H]([C@@H](O)CO)C(O)=C1O` [ASCORBIC ACID], the IC50 in experiment [7] was 47 µg/mL (≈ 267 µM); in experiment [8], 33 µg/mL (≈ 187 µM); in experiment [9], 26 µg/mL (≈ 148 µM); in [10], 31 µg/mL (≈ 176 µM).
As to `CCCSc1ccc2[nH]c(NC(=O)OC)nc2c1` [ALBENDAZOLE], the Time in the experiment with Metaphire posthuma [12] was 50.38 min; with Metaphire posthuma [13], 35.58 min; in the experiment on Metaphire posthuma [14] it was 30.57 min; in the experiment on Metaphire posthuma [15], 60.36 min; in the experiment with Metaphire posthuma [16], 55.25 min; with Metaphire posthuma [17], 53.34 min.
